In series [1] the target is T1, Topoiomerase 1B (Molluscum contagiosum virus subtype 1) (UniProt Q98254).
T1 sequence (whole entry): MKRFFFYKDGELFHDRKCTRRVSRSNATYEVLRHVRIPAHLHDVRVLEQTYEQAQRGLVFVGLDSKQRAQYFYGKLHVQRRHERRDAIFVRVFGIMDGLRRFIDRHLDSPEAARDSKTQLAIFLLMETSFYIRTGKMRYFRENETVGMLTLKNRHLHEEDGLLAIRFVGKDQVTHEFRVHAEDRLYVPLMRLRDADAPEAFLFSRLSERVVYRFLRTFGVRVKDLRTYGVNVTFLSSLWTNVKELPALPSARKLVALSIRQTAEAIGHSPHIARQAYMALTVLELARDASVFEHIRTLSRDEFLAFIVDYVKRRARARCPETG
The experiment in a line: (§1) DNA cleavage and religation activity as inhibition of type 1B topoisomerase of molluscum contagiosum virus (MCV). Type of series: functional. The gist of the method: (§2)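 Type 1B topoisomerase of molluscum contagiosum virus tested as a counterscreen in a microtiter plate format that reads out DNA cleavage and religation.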

In series [2] the test system is Integrase (Human immunodeficiency virus 1). The experiment in a line: Tested in vitro against strand -transfer (ST) activity in the presence of Mg2+ as the cationic cofactor.
Series [3] shares this test system. The experiment in a line: Inhibition of strand -transfer (ST) activity in the presence of Mn2+.
Series [4] relates to Human immunodeficiency virus 1. The experiment in a line: In vitro integration activity provided by preintegration complexes isolated from HIV-infected cells. Type of series: functional. The gist of the method:
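Preintegration complexes were made with biologically inactivated HIV-based vectors and isolated from infected cells. They integrate their endogenously synthesized viral cDNA into an added target DNA, read out by microtiter plate assay over a range of compound concentrations.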

Series [5] deals with Integrase (Human immunodeficiency virus 1). The experiment in a line: Inhibition of 3'-processing (TC) in the presence of Mn2+ in vitro.
Series [6] in a line: HeLa cell cytotoxicity by MTT cytotoxicity assay. Conditions: human, HeLa cells; read-out: LD50 (the source's name). Type of series: cell-based. The gist of the method:
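HeLa cells in culture exposed to a range of compound concentrations; viability read by MTT assay.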
In general terms: Formazan colour is commonly taken as a measure of viable cells.

For series [7], the system named is Molluscum contagiosum virus. The experiment in a line: DNA relaxation activity tested by the inhibition of the Type 1B topoisomerase of molluscum contagiosum virus (MCV). In kind it is functional. The gist of the method:
(§3)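 Type 1B topoisomerase of molluscum contagiosum virus tested as a counterscreen. Supercoiled DNA relaxation was analysed on gels.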

A further series addresses T2, Topoiomerase 1B (Molluscum contagiosum virus subtype 1, UniProt Q98254).
T2 sequence (Q98254 whole entry): T1 sequence (whole entry)
Described as §1. In kind it is functional. The gist of the method: as §2

In series [8] the test system is Molluscum contagiosum virus. The experiment in a line: DNA relaxation activity tested by the inhibition of the type 1B topoisomerase of molluscum contagiosum virus (MCV) at a concentration of 200 uM; NA is Not Active. In kind it is functional. The gist of the method: (§4)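 MCV type 1B topoisomerase counterscreen reading DNA relaxation, with products analysed on gels.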

In series [9] the test system is Integrase (Human immunodeficiency virus 1). The experiment in a line: Compound was tested in vitro against strand -transfer (ST) activity in the presence of Mg2+ as the cationic cofactor at a concentration of 200 uM; NA is Not Active.
Series [10] shares this test system. The experiment in a line: Compound was tested in vitro against strand -transfer (ST) activity in the presence of Mn2+ at a concentration of 200 uM; NA is Not Active.
The test system is the same in series [11]. The experiment in a line: Compound was tested in vitro against 3'-processing (TC) in the presence of Mn2+ at a concentration of 200 uM; Na is Not Active.
Series [12] relates to Molluscum contagiosum virus. The experiment in a line: DNA cleavage and religation activity tested by the inhibition of the type 1B topoisomerase of molluscum contagiosum virus (MCV) at a concentration of 200 uM; NA is Not Active. In kind it is functional. The gist of the method:
(§5)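 MCV type 1B topoisomerase counterscreen in microtiter plate format, reading DNA cleavage and religation; compounds tested up to 200 uM.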

In series [13] the test system is Molluscum contagiosum virus. The experiment in a line: DNA cleavage and religation activity tested by the inhibition of the type 1B topoisomerase of molluscum contagiosum virus (MCV)at a concentration of 200 uM; NA is Not Active. Type of series: functional. The gist of the method:
as §5

In series [14] the test system is Molluscum contagiosum virus. The experiment in a line: DNA relaxation activity tested by the inhibition of the type 1B topoisomerase of molluscum contagiosum virus (MCV)at a concentration of 500 uM; NA is Not Active. Type of series: functional, organism-based. The gist of the method: as §4
The subject of series [15] is Molluscum contagiosum virus. The experiment in a line: DNA relaxation activity tested by the inhibition of the type 1B topoisomerase of molluscum contagiosum virus (MCV)at a concentration of 200 uM; NA is Not Active. Type of series: functional, organism-based. The gist of the method:
as §3

For series [16], the system named is Integrase (Human immunodeficiency virus 1). The experiment in a line: Compound was tested in vitro against 3''-processing (TC) in the presence of Mn2+ at a concentration of 200 uM; NA is Not Active.

Here are results for 19 compounds from ChEMBL document CHEMBL1133186, “A new class of HIV-1 integrase inhibitors: the 3,3,3', 3'-tetramethyl-1,1'-spirobi(indan)-5,5',6,6'-tetrol family” (J Med Chem, 2000).

Each structure is given as a SMILES string. The source made the active and inactive calls. The calls are words filed in the database; no cut-off is given here.

A word on the IC50: it is the midpoint of a concentration-inhibition curve. Higher therefore signals a need for much substance. As to `CC1(C)CC2(CC(C)(C)c3cc([N+](=O)[O-])c(O)cc32)c2cc(O)c([N+](=O)[O-])cc21`, the inhibition entry in series [1], in series [2], in [3], in series [5] and in series [7] was “inactive” in each case. In [4], this compound displayed an IC50 of more than 80 µM. Further, in series [6], the CC50 came to 198 µM.

Take `CC1(C)CC2(CC(C)(C)c3c(Br)c(O)c(O)c(Br)c32)c2c(Br)c(O)c(O)c(Br)c21`: the results for the IC50 (against Topoiomerase 1B; in [4]) were 50 µM and more than 80 µM, respectively. Further, in series [6], the CC50 worked out at 18 µM. Besides, in series [7], the inhibition entry was “inactive”.

For `CC1(C)CC2(CC(C)(C)c3cc(Br)c(OS(=O)(=O)O)cc32)c2cc(OS(=O)(=O)O)c(Br)cc21`, the inhibition entry in series [1], in series [2], in series [3] and in [5] was “inactive” throughout. This compound displayed a 50% inhibitory concentration (IC50) in [4] of more than 80 µM. Also, the CC50 in series [6] was 50 µM.

As to `Cc1cc2c(cc1O)C1(CC2(C)C)CC(C)(C)c2cc(C)c(O)cc21`, the “Inhibition of DNA relaxation” value in series [8] is “inactive”. For the same compound, the IC50 in series [4] is more than 80 µM. Further, the NA result in series [9], in series [10] and in series [11] was “inactive” in each case. Besides, in series [6], the CC50 amounted to 10 µM. Further, in series [12], the “Inhibition of DNA cleavage and religation” value is “inactive”.

For the compound `CC1(C)CC2(CC(C)(C)c3cc(N)c(O)cc32)c2cc(O)c(N)cc21`, the inhibition entry in [1], in [3], in [5] and in [7] was “inactive” in each case. In series [4], this compound displayed a half-inhibitory concentration (IC50) of more than 80 µM. Moreover, the CC50 in series [6] stood at 47 µM.

Turning to `CC1(C)CC2(CC(C)(C)c3ccc(O)cc32)c2cc(O)ccc21`, the NA result in [13] and in series [14] was “inactive” in each case. In series [4], this compound displayed an IC50 of more than 80 µM. Also, the CC50 in series [6] is less than 20 µM.

For `CC1(C)CC2(CC(C)(C)c3ccc(O)c([N+](=O)[O-])c32)c2cc(O)c([N+](=O)[O-])cc21` (stereo not drawn), the inhibition entry in [1] and in series [7] was “inactive” each time. In addition, in [4], the half-inhibitory concentration (IC50) was more than 80 µM. For the same compound, in [6], the CC50 came to 41 µM.

With `CC1(C)CC2(CC(C)(C)c3cc(Br)c(O)cc32)c2cc(O)c(Br)cc21`, in series [8], the “Inhibition of DNA relaxation” value is “inactive”. The compound also yielded a 50% inhibitory concentration (IC50) in series [4] of more than 80 µM. Also, in [9], the NA result is “inactive”. Also, the CC50 in series [6] turned out to be 4 µM. Besides, the “Inhibition of DNA cleavage and religation” value in [12] is “inactive”.

As for `CC1(C)CC2(CC(C)(C)c3ccc(O)c(NC(N)=O)c32)c2cc(O)c(NC(N)=O)cc21` (stereo not drawn), the “Inhibition of DNA relaxation” value in series [8] was “inactive”. This compound came in with an IC50 in series [4] of more than 80 µM. In series [6], the CC50 was found to be 60 µM. Moreover, in [12], the “Inhibition of DNA cleavage and religation” value is “inactive”.

On to `CC1(C)CC2(CC(C)(C)c3cc(S(=O)(=O)O)c(O)cc32)c2cc(O)c(S(=O)(=O)O)cc21`, for which the inhibition entry in series [1], in series [3], in series [5] and in series [7] was “inactive” throughout. In series [4], this compound displayed a concentration for half-maximal inhibition (IC50) of more than 80 µM. Moreover, the CC50 in [6] was more than 600 µM.

As to `CC1(C)CC2(CC(C)(C)c3c(Br)c(OS(=O)(=O)O)c(OS(=O)(=O)O)c(Br)c32)c2c(Br)c(OS(=O)(=O)O)c(OS(=O)(=O)O)c(Br)c21`, the results for the half-inhibitory concentration (IC50) (at Topoiomerase 1B; in series [4]) were 75 µM and more than 80 µM, respectively. The CC50 in series [6] turned out to be 207 µM.

For `CC1(C)CC2(CC(C)(C)c3cc(NC(N)=O)c(O)cc32)c2cc(O)c(NC(N)=O)cc21`, the NA result in [13], in [9], in [15], in series [10] and in series [16] was “inactive” in each case. The same compound displayed a half-maximal inhibitory concentration (IC50) in series [4] of more than 80 µM. Also, in series [6], the CC50 was determined as 53 µM.

With `CC1(C)CC2(CC(C)(C)c3cc(C=O)c(O)cc32)c2cc(O)c(C=O)cc21`, the inhibition entry in series [1] was “inactive”. This compound had an IC50 in series [4] of more than 80 µM. Further, the CC50 in [6] turned out to be 4 µM.

`CC1(C)CC2(CC(C)(C)c3cc(O)c(O)cc32)c2cc(O)c(O)cc21`: the inhibition entry in series [1] and in series [7] was “inactive” in each case. The IC50 in [4] is more than 80 µM. For the same compound, the CC50 in [6] was determined as 65 µM.

As to `CC1(C)CC2(CC(C)(C)c3ccc(OS(=O)(=O)O)cc32)c2cc(OS(=O)(=O)O)ccc21`, the inhibition result in [1] was “inactive”. Besides, the 50% inhibitory concentration (IC50) in [4] was more than 80 µM. In addition, the CC50 in [6] is more than 400 µM.

Turning to `CC1(C)CC2(CC(C)(C)c3cc([N+](=O)[O-])c(O)c([N+](=O)[O-])c32)c2cc(O)c([N+](=O)[O-])cc21` (stereo not drawn), the inhibition entry in series [1] was “inactive”. Besides, the values for the IC50 in series [4] and in series [7] were more than 80 µM and 200 µM, respectively. Besides, in series [6], the CC50 was 41 µM.

For `CC1(C)CC2(CC(C)(C)c3cc(I)c(O)cc32)c2cc(O)c(I)cc21`, the “Inhibition of DNA relaxation” value in [8] was “inactive”. The IC50 in series [4] was more than 80 µM. In addition, in [9], the NA result was “inactive”. Further, the CC50 in series [6] was less than 20 µM. In series [12], the “Inhibition of DNA cleavage and religation” value is “inactive”.

Take `CC1(C)CC2(CC(C)(C)c3ccc(O)c(N)c32)c2cc(O)c(N)cc21` (stereo not drawn): the inhibition entry in series [1], in series [2], in series [3], in [5] and in series [7] was “inactive” in each case. The compound also gave a concentration for half-maximal inhibition (IC50) in series [4] of more than 80 µM. Moreover, the CC50 in [6] worked out at 3 µM.

Turning to `CC1(C)CC2(CC(C)(C)c3cc(OS(=O)(=O)O)c(OS(=O)(=O)O)cc32)c2cc(OS(=O)(=O)O)c(OS(=O)(=O)O)cc21`, in [1], the inhibition entry was “inactive”. Also, the results for the half-inhibitory concentration (IC50) in series [4] and in series [7] were more than 80 µM and 123 µM, respectively. The CC50 in series [6] amounted to 134 µM.
